In ChEMBL document CHEMBL4368913, “Design, Synthesis, and Biological Evaluation of 6-Substituted Thieno[3,2- d]pyrimidine Analogues as Dual Epidermal Growth Factor Receptor Kinase and Microtubule Inhibitors” (J Med Chem, 2019) one finds Activity, IC50 and inhibition data, which are given here for seven compounds.

The term IC50 denotes the concentration that gives 50% inhibition. What is called inhibition is the share of the control response that was lost under treatment.

Assay [1] deals with B16. The assay is described as follows: Antitumor activity against mouse B16 cells allografted in C57BL/6 mouse assessed as reduction in tumor burden at 30 mg/kg, ip dosing starting on day 9 post tumor injection administered […] on day 9,11, 13 and 15 relative to control. Type of assay: functional. Also noted: scale not given: the % may be the effect or the level left. The essentials:
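Male C57BL/6 mice, six weeks old, given 2.5×10^5 BL6-B16 murine melanoma cells subcutaneously in the dorsolateral flank in PBS. Once tumours were palpable, compound in 50 µL DMSO was given intraperitoneally every other day from day 9 (days 9, 11, 13, 15); controls received vehicle. Tumour volume compared with control; 5 animals per group; mean ± SEM.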

Assay [2] concerns RS4-11. The experiment in a line: Antiproliferative activity against human RS4:11 cells after 72 hrs by MTT assay. Type of assay: functional, cell-based. As to conditions: RS4-11, 72 h. A digest of the protocol: (§1)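 Cells in medium with 10% FBS, seeded at 8×10^3 per well, 18 h at 37 °C, 5% CO2, then graded compound concentrations (DMSO ≤0.25%) for 72 h. Viability by MTT. […] Mean ± SE of dose-response curves from at least three independent experiments.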

Assay [3] deals with HeLa. The experiment in a line: Antiproliferative activity against human HeLa cells after 72 hrs by MTT assay. It is filed as functional, cell-based.
Assay [4] concerns HT-29. The assay is described as follows: Antiproliferative activity against human HT-29 cells after 72 hrs by MTT assay. It is filed as functional, cell-based. As to conditions: HT-29, 72 h. For orientation: Formazan colour is commonly taken as a measure of viable cells.
In assay [5] the test system is Jurkat. The experiment in a line: Antiproliferative activity against human Jurkat cells after 72 hrs by MTT assay. Type of assay: functional, cell-based. A digest of the protocol: as §1
Assay [6] concerns A549. The assay is described as follows: Antiproliferative activity against human A549 cells after 72 hrs by MTT assay. It is filed as functional, cell-based. As to conditions: A549, 72 h.
In assay [7] the target is Tubulin (Bos taurus, UniProt Q6B856+Q862L2+Q862F3). The assay is described as follows: Inhibition of bovine brain tubulin polymerization after 20 mins. A digest of the protocol:
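Bovine brain tubulin (10 μM) preincubated with varying compound concentrations in 0.8 M monosodium glutamate, pH 6.6, at 30 °C, then chilled to 0 °C. 0.4 mM GTP added, mixtures warmed to 30 °C, assembly followed by turbidity at 350 nm.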

In assay [8] the target is Epidermal growth factor receptor (Homo sapiens, UniProt P00533). The experiment in a line: Inhibition of wild type EGFR (unknown origin) by bioluminescent ADP-glo kinase assay.
Epidermal growth factor receptor, sequence (P00533 whole entry): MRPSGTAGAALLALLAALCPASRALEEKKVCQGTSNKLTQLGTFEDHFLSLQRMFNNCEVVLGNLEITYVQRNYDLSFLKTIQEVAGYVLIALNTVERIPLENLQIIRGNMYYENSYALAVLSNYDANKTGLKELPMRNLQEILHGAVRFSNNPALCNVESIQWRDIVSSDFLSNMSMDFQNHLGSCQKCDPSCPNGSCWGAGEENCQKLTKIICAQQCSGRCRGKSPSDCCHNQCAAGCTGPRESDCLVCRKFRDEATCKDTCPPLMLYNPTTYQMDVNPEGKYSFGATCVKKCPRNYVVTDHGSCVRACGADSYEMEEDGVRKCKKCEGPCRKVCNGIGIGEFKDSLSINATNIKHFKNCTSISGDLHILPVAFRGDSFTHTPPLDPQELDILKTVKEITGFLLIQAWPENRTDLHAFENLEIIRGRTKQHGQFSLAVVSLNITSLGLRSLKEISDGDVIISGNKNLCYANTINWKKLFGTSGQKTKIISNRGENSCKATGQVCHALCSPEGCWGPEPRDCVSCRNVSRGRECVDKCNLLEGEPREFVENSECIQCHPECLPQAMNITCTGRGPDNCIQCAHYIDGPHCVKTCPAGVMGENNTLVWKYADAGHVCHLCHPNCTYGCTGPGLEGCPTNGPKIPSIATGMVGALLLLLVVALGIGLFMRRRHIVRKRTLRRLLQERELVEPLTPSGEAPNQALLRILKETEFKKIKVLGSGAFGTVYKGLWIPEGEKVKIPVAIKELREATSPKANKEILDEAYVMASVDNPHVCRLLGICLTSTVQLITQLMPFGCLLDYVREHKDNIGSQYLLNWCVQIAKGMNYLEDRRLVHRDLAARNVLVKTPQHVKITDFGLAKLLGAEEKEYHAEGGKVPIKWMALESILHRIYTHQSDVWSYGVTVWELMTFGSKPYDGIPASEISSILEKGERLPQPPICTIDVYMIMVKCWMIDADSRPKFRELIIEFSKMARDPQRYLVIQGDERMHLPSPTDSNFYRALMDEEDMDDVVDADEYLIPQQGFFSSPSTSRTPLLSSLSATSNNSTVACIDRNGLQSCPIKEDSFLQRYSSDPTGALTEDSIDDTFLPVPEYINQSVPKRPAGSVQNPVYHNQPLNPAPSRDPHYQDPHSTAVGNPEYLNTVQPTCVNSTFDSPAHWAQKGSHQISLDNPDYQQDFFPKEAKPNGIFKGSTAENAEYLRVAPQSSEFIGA
Assay [9] has as its target Tubulin (Bos taurus) (UniProt Q6B856+Q862L2+Q862F3). The assay is described as follows: Inhibition of [3H]-colchicine binding to bovine brain tubulin at 1 to 5 uM after 20 mins relative to control. A digest of the protocol: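 Colchicine-binding inhibition in mixtures of 1 μM tubulin, 5 μM [3H]colchicine and test compound at 1 or 5 μM.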
In assay [10] the target is T1, Vascular endothelial growth factor receptor 2 (Homo sapiens, UniProt P35968). The experiment in a line: Inhibition of VEGFR2 (unknown origin).
T1 sequence (P35968 whole entry): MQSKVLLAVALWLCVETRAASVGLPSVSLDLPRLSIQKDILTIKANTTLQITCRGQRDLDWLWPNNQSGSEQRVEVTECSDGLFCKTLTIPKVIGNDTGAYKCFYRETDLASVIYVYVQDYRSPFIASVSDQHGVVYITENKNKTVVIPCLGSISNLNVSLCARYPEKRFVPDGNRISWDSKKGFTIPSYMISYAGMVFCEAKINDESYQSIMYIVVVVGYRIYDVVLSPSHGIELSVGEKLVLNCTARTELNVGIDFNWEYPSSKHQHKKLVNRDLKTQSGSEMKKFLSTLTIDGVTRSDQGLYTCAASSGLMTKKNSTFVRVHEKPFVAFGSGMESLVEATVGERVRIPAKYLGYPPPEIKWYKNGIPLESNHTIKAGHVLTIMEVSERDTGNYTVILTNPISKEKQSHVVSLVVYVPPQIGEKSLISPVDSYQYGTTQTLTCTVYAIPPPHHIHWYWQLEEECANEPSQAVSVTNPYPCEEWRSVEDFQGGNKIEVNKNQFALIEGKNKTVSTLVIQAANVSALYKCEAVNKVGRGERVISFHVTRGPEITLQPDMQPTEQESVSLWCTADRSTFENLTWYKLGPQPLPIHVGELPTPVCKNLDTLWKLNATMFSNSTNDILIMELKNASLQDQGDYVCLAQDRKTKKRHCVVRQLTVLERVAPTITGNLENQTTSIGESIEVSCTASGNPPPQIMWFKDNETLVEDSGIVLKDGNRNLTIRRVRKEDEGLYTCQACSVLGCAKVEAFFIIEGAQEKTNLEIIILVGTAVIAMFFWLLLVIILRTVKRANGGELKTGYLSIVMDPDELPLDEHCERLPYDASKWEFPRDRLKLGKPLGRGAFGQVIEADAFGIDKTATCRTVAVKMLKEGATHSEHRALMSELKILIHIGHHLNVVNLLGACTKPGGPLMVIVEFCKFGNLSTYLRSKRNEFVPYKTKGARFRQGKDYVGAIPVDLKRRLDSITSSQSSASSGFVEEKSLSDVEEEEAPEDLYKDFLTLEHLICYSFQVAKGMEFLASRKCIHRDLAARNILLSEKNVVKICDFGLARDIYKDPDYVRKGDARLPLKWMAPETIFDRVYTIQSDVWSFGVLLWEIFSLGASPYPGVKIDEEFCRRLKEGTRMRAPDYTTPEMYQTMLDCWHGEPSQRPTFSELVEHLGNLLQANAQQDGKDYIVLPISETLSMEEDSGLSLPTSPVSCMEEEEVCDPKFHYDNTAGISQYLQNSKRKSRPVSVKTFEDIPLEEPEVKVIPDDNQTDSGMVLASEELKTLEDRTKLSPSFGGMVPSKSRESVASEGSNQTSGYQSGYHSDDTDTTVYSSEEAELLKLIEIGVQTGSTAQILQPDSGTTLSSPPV
Assay [11] has as its target T1, Vascular endothelial growth factor receptor 2. The experiment in a line: Inhibition of wild type VEGFR2 (unknown origin) by bioluminescent ADP-glo kinase assay. A general note: ADP-Glo turns the ADP formed in a reaction into a luminescent signal.

For `COc1ccc(/C=C\c2cc(OC)c(OC)c(OC)c2)cc1OP(=O)([O-])[O-].[Na+].[Na+]` [FOSBRETABULIN DISODIUM], the Activity in assay [1] was determined as 34.9%.

Regarding `COc1cc(Nc2ncnc3cc(-c4ccc(F)cc4)sc23)cc(OC)c1OC`, the IC50 in assay [2] is 1900 nM; in [3] it was 450 nM; in assay [4], 1900 nM; in assay [5], 260 nM; in [6], 13500 nM.

`COc1cc(Nc2ncnc3cc(-c4ccc(Br)cc4)sc23)cc(OC)c1OC`: the IC50 in assay [7] was determined as 2500 nM; in [2], 190 nM; in [3], 220 nM; in assay [8], 326 nM; in assay [4] it was 150 nM; in assay [5] it was 30 nM. This compound had an IC50 in [6] of 530 nM. In addition, in [9], the inhibition came to 35%.

Regarding `c1ccc(-c2cc3ncnc(Nc4ccc5[nH]ccc5c4)c3s2)cc1`, the IC50 in assay [10] turned out to be 80 nM.

The compound `Cc1cc2cc(Nc3ncnc4cc(-c5ccccc5)sc34)ccc2[nH]1` displayed an IC50 in assay [10] of 140 nM.

As for `COc1cc(Nc2ncnc3cc(-c4cccs4)sc23)cc(OC)c1OC`, the IC50 in [7] was 18000 nM; in assay [2] it was 360 nM; in assay [3], 1700 nM; in assay [11] it was above 1000 nM; in assay [8] it was 2.5 nM; in assay [4], 210 nM. Besides, the results for the IC50 in [5] and in assay [6] were 80 nM and 5100 nM, respectively.

Take `COc1ccc(/C=C\c2cc(OC)c(OC)c(OC)c2)cc1O` [COMBRETASTATIN A4]: the IC50 in [2] came out at 1 nM.
